Test results as given in ChEMBL document CHEMBL3046679, “Design, synthesis, and biological activities of arylmethylamine substituted chlorotriazine and methylthiotriazine compounds” (J Agric Food Chem, 2011).
Activity calls are given as the source filed them. No cut-off for these calls is given here.

Tests used:
Brassica napus [1] = experiment: Herbicidal activity against Brassica napus (oilseed rape) at 1.5 kg/ha postemergence treatment measured after 10 days by glasshouse test; assay type: functional; settings: post-emergence, 240 h
Procedure, shortened: (§1)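 Glasshouse pre/postemergence test, each treatment in triplicate. Above-ground fresh weight measured 10 days after treatment. Result expressed as percent inhibition versus control, from 0 (no control) to 100 (complete control); glyphosate used as positive control.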

Puccinia triticina [2] = experiment: Fungicidal activity against Puccinia triticina assessed as inhibition of disease development in compound treated leaf pieces at 200 ppm relative to untreated control (wheat-preventative); assay type: functional
Procedure, shortened: (§2)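 Preventative leaf-piece test on host tissue (tomato, vine, wheat or barley). Formulated compound applied at 200, 60 and 20 ppm before spore inoculation. Disease scored 3–9 days after inoculation, depending on the pathogen, as percent inhibition of disease development versus untreated controls. Values are the mean across replicates.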

Pythium dissimile = experiment: Fungicidal activity against Pythium dissimile assessed as inhibition of mycelia growth at 2 ppm; assay type: functional, organism-based
Procedure, shortened: (§3)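 Mycelial growth test in 96-well plates: compound incorporated into artificial growth medium at 2 ppm, two replicates per rate. Each well scored 99 for complete, 55 for partial or 0 for no inhibition. Values are the mean across replicates; azoxystrobin and prochloraz used as positive controls.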

Amaranthus retroflexus = experiment: Herbicidal activity against Amaranthus retroflexus assessed as growth inhibition at 1 kg/ha postemergence treatment by glasshouse test; assay type: functional; settings: post-emergence, read-out: GI
Procedure, shortened: (§4)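 Glasshouse screen with pre- or postemergence application at 1.0 kg/ha. Result given as percent inhibition of plant growth; norflurazon and glyphosate used as controls.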

Brassica napus [3] = experiment: Herbicidal activity against Brassica napus (oilseed rape) at 1.5 kg/ha preemergence treatment measured after 10 days by glasshouse test; assay type: functional; settings: pre-emergence, 240 h; procedure, shortened: as §1
Puccinia triticina [4] = experiment: Fungicidal activity against Puccinia triticina assessed as inhibition of disease development in compound treated leaf pieces at 60 ppm relative to untreated control (wheat-curative); assay type: functional
Procedure, shortened: (§5)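 Curative wheat leaf-piece test against Puccinia triticina. Leaf pieces inoculated with spores first, then treated with formulated compound at 200, 60 or 20 ppm. Disease scored 3–9 days after inoculation as percent inhibition versus untreated controls. Values are the mean across replicates.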

[5] = test system: Blumeria graminis f. sp. tritici; experiment: Fungicidal activity against Blumeria graminis f. sp. tritici assessed as inhibition of disease development in compound treated leaf pieces at 200 ppm relative to untreated control (wheat-preventative); assay type: functional
Echinochloa crus-galli [6] = experiment: Herbicidal activity against Echinochloa crus-galli (barnyard grass) at 1.5 kg/ha preemergence treatment measured after 10 days by glasshouse test; assay type: functional; settings: pre-emergence, 240 h; procedure, shortened: as §1
Phytophthora infestans [7] = experiment: Fungicidal activity against Phytophthora infestans assessed as inhibition of disease development in compound treated leaf pieces at 200 ppm relative to untreated control (tomato-preventative); assay type: functional; procedure, shortened: as §2
Fusarium graminearum = experiment: Fungicidal activity against Fusarium graminearum assessed as inhibition of mycelia growth at 2 ppm; assay type: functional, organism-based; procedure, shortened: as §3
Plasmopara viticola [8] = experiment: Fungicidal activity against Plasmopara viticola assessed as inhibition of disease development in compound treated leaf pieces at 20 ppm relative to untreated control (grapevine-preventative); assay type: functional; procedure, shortened: as §2
Digitaria sanguinalis [9] = experiment: Herbicidal activity against Digitaria sanguinalis (hairy crabgrass) assessed as growth inhibition at 1 kg/ha postemergence treatment by glasshouse test; assay type: functional; settings: post-emergence, read-out: GI; procedure, shortened: as §4
Botrytis cinerea = experiment: Fungicidal activity against Botryotinia fuckeliana assessed as inhibition of mycelia growth at 2 ppm; assay type: functional, organism-based; procedure, shortened: as §3
Alternaria solani [10] = experiment: Fungicidal activity against Alternaria solani assessed as inhibition of disease development in compound treated leaf pieces at 200 ppm relative to untreated control (tomato-preventative); assay type: functional; procedure, shortened: as §2
Stellaria media [11] = experiment: Herbicidal activity against Stellaria media assessed as growth inhibition at 1 kg/ha postemergence treatment by glasshouse test; assay type: functional; settings: post-emergence, read-out: GI; procedure, shortened: as §4
[12] = test system: Blumeria graminis f. sp. tritici; experiment: Fungicidal activity against Blumeria graminis f. sp. tritici assessed as inhibition of disease development in compound treated leaf pieces at 60 ppm relative to untreated control (wheat-preventative); assay type: functional
Parastagonospora nodorum [13] = experiment: Fungicidal activity against Phaeosphaeria nodorum assessed as inhibition of disease development in compound treated leaf pieces at 20 ppm relative to untreated control (wheat preventative); assay type: functional; procedure, shortened: as §2
Poa annua = experiment: Herbicidal activity against Poa annua assessed as growth inhibition at 32 ppm by 96-well plate test; assay type: functional; settings: read-out: GI
Procedure, shortened: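 96-well plate herbicide screen: Arabidopsis thaliana at 10 ppm and Poa annua at 32 ppm, two replicates. Plates incubated seven days in a controlled-environment cabinet. Each replicate scored 0 (no visible effect) or 99 (herbicidal effect); values are the mean of the two. Atrazine used as reference.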

Zymoseptoria tritici = experiment: Fungicidal activity against Zymoseptoria tritici assessed as inhibition of mycelia growth at 100 ppm; assay type: functional, organism-based
Puccinia triticina [14] = experiment: Fungicidal activity against Puccinia triticina assessed as inhibition of disease development in compound treated leaf pieces at 200 ppm relative to untreated control (wheat-curative); assay type: functional; procedure, shortened: as §5
Alternaria solani [15] = experiment: Fungicidal activity against Alternaria solani assessed as inhibition of mycelia growth at 2 ppm; assay type: functional, organism-based; procedure, shortened: as §3
Phytophthora infestans [16] = experiment: Fungicidal activity against Phytophthora infestans assessed as inhibition of disease development in compound treated leaf pieces at 20 ppm relative to untreated control (tomato-preventative); assay type: functional; procedure, shortened: as §2
Parastagonospora nodorum [17] = experiment: Fungicidal activity against Phaeosphaeria nodorum assessed as inhibition of disease development in compound treated leaf pieces at 60 ppm relative to untreated control (wheat preventative); assay type: functional; procedure, shortened: as §2
Stellaria media [18] = experiment: Herbicidal activity against Stellaria media assessed as growth inhibition at 1 kg/ha preemergence treatment by glasshouse test; assay type: functional; settings: pre-emergence, read-out: GI; procedure, shortened: as §4
Aphididae = experiment: Insecticidal activity against Aphididae (aphids) assessed as mortality at 1000 ppm by leaf-disk assay; assay type: functional, organism-based
Procedure, shortened: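 Leaf-disk assay at 1000 ppm, three replicates. Plates kept 5–9 days in controlled-environment cabinets. Mortality judged against untreated wells: 99 for significant mortality, 0 otherwise. Values are the mean of three; thiamethoxam and indoxacarb used as positive controls.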

Echinochloa crus-galli [19] = experiment: Herbicidal activity against Echinochloa crus-galli (barnyard grass) at 1.5 kg/ha postemergence treatment measured after 10 days by glasshouse test; assay type: functional; settings: post-emergence, 240 h; procedure, shortened: as §1
Plasmopara viticola [20] = experiment: Fungicidal activity against Plasmopara viticola assessed as inhibition of disease development in compound treated leaf pieces at 200 ppm relative to untreated control (grapevine-preventative); assay type: functional; procedure, shortened: as §2
Lolium perenne = experiment: Herbicidal activity against Lolium perenne (perennial ryegrass) assessed as growth inhibition at 1 kg/ha postemergence treatment by glasshouse test; assay type: functional; settings: post-emergence, read-out: GI; procedure, shortened: as §4
Alternaria solani [21] = experiment: Fungicidal activity against Alternaria solani assessed as inhibition of disease development in compound treated leaf pieces at 60 ppm relative to untreated control (tomato-preventative); assay type: functional; procedure, shortened: as §2
Pyrenophora teres [22] = experiment: Fungicidal activity against Pyrenophora teres assessed as inhibition of disease development in compound treated leaf pieces at 200 ppm relative to untreated control (barley-preventative); assay type: functional; procedure, shortened: as §2
Digitaria sanguinalis [23] = experiment: Herbicidal activity against Digitaria sanguinalis (hairy crabgrass) assessed as growth inhibition at 1 kg/ha preemergence treatment by glasshouse test; assay type: functional; settings: pre-emergence, read-out: GI; procedure, shortened: as §4
Alternaria solani [24] = experiment: Fungicidal activity against Alternaria solani assessed as inhibition of disease development in compound treated leaf pieces at 20 ppm relative to untreated control (tomato-preventative); assay type: functional; procedure, shortened: as §2
Phytophthora infestans [25] = experiment: Fungicidal activity against Phytophthora infestans assessed as inhibition of mycelia growth at 200 ppm; assay type: functional, organism-based
Phytophthora infestans [26] = experiment: Fungicidal activity against Phytophthora infestans assessed as inhibition of disease development in compound treated leaf pieces at 60 ppm relative to untreated control (tomato-preventative); assay type: functional; procedure, shortened: as §2
Pyrenophora teres [27] = experiment: Fungicidal activity against Pyrenophora teres assessed as inhibition of disease development in compound treated leaf pieces at 60 ppm relative to untreated control (barley-preventative); assay type: functional; procedure, shortened: as §2

## CC(C)Nc1nc(Cl)nc(NCc2ccc(F)cc2)n1
Brassica napus [1]
  inhibition at 1500 g/ha: 100%
Puccinia triticina [2]
  inhibition at 200 ppm: 100%
Pythium dissimile
  inhibition: inactive
Amaranthus retroflexus
  inhibition of growth at 1000 g/ha: 100%
Brassica napus [3]
  inhibition at 1500 g/ha: 100%
Puccinia triticina [4]
  inhibition at 60 ppm: 100%
[5]
  inhibition at 200 ppm: 70%
Echinochloa crus-galli [6]
  inhibition at 1500 g/ha: 2.1%
Phytophthora infestans [7]
  inhibition at 200 ppm: 0%
Fusarium graminearum
  inhibition: inactive
Plasmopara viticola [8]
  inhibition at 20 ppm: 0%
Digitaria sanguinalis [9]
  inhibition of growth at 1000 g/ha: 0%
Botrytis cinerea
  inhibition: Active
Alternaria solani [10]
  inhibition at 200 ppm: 0%
Stellaria media [11]
  inhibition of growth at 1000 g/ha: 90%
[12]
  inhibition at 60 ppm: 20%
Parastagonospora nodorum [13]
  inhibition at 20 ppm: 0%
Poa annua
  inhibition of growth at 32 ppm: 0%
Zymoseptoria tritici
  inhibition: Active
Puccinia triticina [14]
  inhibition at 200 ppm: 100%
Alternaria solani [15]
  inhibition: inactive
Phytophthora infestans [16]
  inhibition at 20 ppm: 0%
Parastagonospora nodorum [17]
  inhibition at 60 ppm: 20%
Stellaria media [18]
  inhibition of growth at 1000 g/ha: 90%
Aphididae
  mortality: inactive
Echinochloa crus-galli [19]
  inhibition at 1500 g/ha: 75.7%
Plasmopara viticola [20]
  inhibition at 200 ppm: 50%
Lolium perenne
  inhibition of growth at 1000 g/ha: 50%
Alternaria solani [21]
  inhibition at 60 ppm: 0%
Pyrenophora teres [22]
  inhibition at 200 ppm: 0%
Digitaria sanguinalis [23]
  inhibition of growth at 1000 g/ha: 70%
Alternaria solani [24]
  inhibition at 20 ppm: 0%
Phytophthora infestans [25]
  inhibition: inactive
Phytophthora infestans [26]
  inhibition at 60 ppm: 0%
Pyrenophora teres [27]
  inhibition at 60 ppm: 0%
